Results on 167 variants are retold here after the RNAGym collection of RNA variant scans (doi:10.1126/science.aae0568).

Variants at the floor of the assay were thinned out. Bounds are passed on as bounds.

The labels stand for the following.
B1: tRNA (parent)
chain: GUUCCGUUGGCGUAAUGGUAACGCGUCUCCCUCCUAAGGAGAAGACUGCGGGUUCGAGUCCCGUACGGAACG

In the data set the parent is B1. The experiment in a line: yeast fitness relative to wild type (ratio to wild type); higher = fitter; tRNA-Arg(CCU), competitive growth, 37 C, YPD. In short, it runs like this:
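Changes in genotype frequencies gave Darwinian fitness relative to wild type. Frequencies were read by 100-nucleotide paired-end sequencing of gene amplicons before and after pooled Saccharomyces cerevisiae strains, carrying tRNA-Arg(CCU) gene variants at the native locus, were competed in YPD at 37°C for 24 hours in six replicates. A genotype was kept only with ≥ 100 starting reads, and estimates < 0.5 were set to 0.5.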
On to G9A C11U A69C, for which the yeast fitness worked out at 0.787. For G9A A15C G56A C61U, the yeast fitness is not above 0.5. As for G9A A15C A43U, the figure is not above 0.5; as for G9A C11A A69C, 0.567; as for G9A C11G U32G A45G C49U U53A, 0.549. As for G9A A43G U59A, the yeast fitness is 0.535.

G9A C22A A65G: the yeast fitness came to 0.617.

For G9A A43G G63A, the yeast fitness was not above 0.5.

On to G9A C22U U53G, for which the yeast fitness was 0.555. In the case of G9A C11G U13G G23C C34U U59C C66U, the yeast fitness was found to be 0.574. As for G9A A21U C66G, the figure is not above 0.5; as for G9A C11G A57U, not above 0.5; as for G9A C24G A40C G68A, not above 0.5.

With G9A C24G G41C C66G, the yeast fitness is not above 0.5. Turning to G9A A21U A36G A40C U47C, the yeast fitness is not above 0.5. As for G9A A57U, the yeast fitness is 0.672. The result for G9A A15G A42C C62U reads not above 0.5. The result for G9A C22G U35C C49G G68C reads not above 0.5; that for G9A A40G C66U, not above 0.5; that for G9A A21U C31G G63A C66A, not above 0.5. G9A C22U A37G: the yeast fitness is not above 0.5. As for G9A C22G U54C, the figure is 0.589; as for G9A C22U A43G U64A, not above 0.5.

As to G9A A15G A20U U28C A69U, the yeast fitness worked out at 0.542.

G9A A69C: the yeast fitness came out at 1.05. As to G9A A21U C31G, the yeast fitness turned out to be 0.573. As for G9A A20G C49U, the yeast fitness is 0.847.

On to G9A A21G G58C A70C, for which the yeast fitness was not above 0.5.

On to G9A A15G A20U U28C A45U, for which the yeast fitness is not above 0.5.

Turning to G9A A42C C55G, the yeast fitness is not above 0.5.

In the case of G9A C11G U19C G56A C60G, the yeast fitness came to 0.566. The result for G9A A40C G48C A57G reads not above 0.5; that for G9A C22U U28C G44A G51C G58C, not above 0.5. The result for G9A C11A C30A A42C reads 0.531; that for G9A A40C U54C, 0.753. As for G9A A15G U16A G23C, the yeast fitness was not above 0.5.

On to G9A A57U A65U, for which the yeast fitness turned out to be 0.532. As for G9A C11G U13C C27A C29U, the figure is not above 0.5; as for G9A A40G C60U, not above 0.5. Take G9A C22G U35C A70G: the yeast fitness is not above 0.5. The result for G9A C11G U19C reads 0.536; that for G9A A43U C49U, 0.744; that for G9A A14U C34G A37C, not above 0.5. As for G9A A43C C62G, the figure is not above 0.5; as for G9A C11G C55G, 0.562; as for G9A C11G U32C A69C, not above 0.5. As for G9A C11G C33U A36G C55G, the figure is not above 0.5. With G9A C24A U59A G67A, the yeast fitness is not above 0.5. As for G9A C22A U26A G52C G67A, the figure is not above 0.5. G9A A15U A45U: the yeast fitness worked out at 0.533. As for G9A C11U A36C, the figure is not above 0.5; as for G9A A45C U64C A65C, 0.648. As for G9A A37C G67C, the yeast fitness is not above 0.5.

For the variant G9A C11G C24G U32A, the yeast fitness is not above 0.5.

With G9A A15U G41A, the yeast fitness is not above 0.5. As for G9A C24G C30U A57G, the figure is not above 0.5; as for G9A A21C G52A G56C C62G C66U, not above 0.5; as for G9A A20G C30U G52A G68A, not above 0.5. The result for G9A A15C A69U reads 0.86; that for G9A C24G C34G A43C, not above 0.5.

With G9A C24G A37G U59A G67A, the yeast fitness was not above 0.5. The result for G9A A15U A20G A65U reads not above 0.5; that for G9A A57G G67A, 0.558. The result for G9A A15U C22A G25A G48A reads not above 0.5. Consider G9A C11G C22U A40G A70G, for which the yeast fitness was not above 0.5. The result for G9A A70C reads 1.06; that for G9A A70U, 0.875.

For the variant G9A A36C G48A G67A, the yeast fitness was not above 0.5. The result for G9A A65G A70G reads 0.595; that for G9A A21G C29G C34G, not above 0.5; that for G9A C11A A14C U16A C31A C61U, not above 0.5.

Regarding G9A C11G A40U G56A, the yeast fitness was not above 0.5. The result for G9A C22G C31U C61A A65C C66A reads not above 0.5. Regarding G9A C11U, the yeast fitness was found to be 0.928. The result for G9A C11G reads 0.583; that for G9A C11A, 0.604; that for G9A C11U U47G C62G A69C, not above 0.5. On to G9A C22G G67A, for which the yeast fitness came to 0.648. As for G9A A14U C29G C34A G56A, the figure is not above 0.5; as for G9A A57U C66U, 0.548; as for G9A C11A C30A A42C G67C, not above 0.5. The result for G9A A14U C29G C34A C62U reads not above 0.5; that for G9A C22G C31U, 0.683. As for G9A A21U U28C G44A C55G, the figure is not above 0.5. On to G9A A36G A43G, for which the yeast fitness was 0.748. Turning to G9A A65G, the yeast fitness worked out at 0.881. The result for G9A A45U C62A reads not above 0.5. As for G9A A20G, the figure is 1.05.

Turning to G9A A45C U53A G63C, the yeast fitness was not above 0.5. As for G9A A37C A43C, the figure is 0.524; as for G9A A43C A57U C66U, 0.516; as for G9A C22U C30A C49A C55A C61A C62U C66U, not above 0.5. As for G9A A40C C66U, the figure is 0.719; as for G9A A42G C49A G58A, not above 0.5. The result for G9A C11U C55G reads 0.601. For G9A A20G A42C G52C U54A, the yeast fitness was not above 0.5. For G9A A36U, the yeast fitness is 0.677.

G9A A36G: the yeast fitness stood at 1.03. The result for G9A C11A C34G A36G A65C reads not above 0.5. As for G9A C11G U13G G23C C34U C49U U59C C66U, the figure is not above 0.5; as for G9A A45G, 1.01; as for G9A A45U, 0.86. For G9A C22U G48A C60G A65C, the yeast fitness is not above 0.5. As for G9A C11G A36U, the figure is not above 0.5. As for G9A C11U A37G A45C, the figure is 0.603. The result for G9A C11U C29A reads 0.506. Consider G9A A43G, for which the yeast fitness amounted to 0.987. The result for G9A A45U G50A G58C reads 0.975.

For G9A A15U C29G C33U A36C G67A, the yeast fitness is not above 0.5. On to G9A C11U A42U U47C G51A A70C, for which the yeast fitness was not above 0.5. In the case of G9A A15G U16A G23C A69C, the yeast fitness is not above 0.5.

G9A A21U C24U C29U C49U: the yeast fitness is not above 0.5.

With G9A A14U C29G C34A, the yeast fitness was 0.55.

As for G9A A21G C29G C34G A57U C62G, the yeast fitness is not above 0.5. As for G9A A36U G39A U54A, the yeast fitness was not above 0.5. As for G9A A36U G39A A57G A69C, the figure is not above 0.5; as for G9A C11G C22U A40G, not above 0.5; as for G9A A36C C49A C55U A57G A69U, not above 0.5. With G9A A37C, the yeast fitness was 0.918.

With G9A A43C A57C, the yeast fitness came out at 0.569. The result for G9A A43C A57U reads not above 0.5; that for G9A A36G C66U, 0.77; that for G9A C22U C61U A70C, not above 0.5. As for G9A A40U G51C C66U G67U, the yeast fitness is not above 0.5. The result for G9A A20G G38A C62U reads 0.676; that for G9A A20U A21U, not above 0.5; that for G9A C11A A57G, not above 0.5. As for G9A C22G A65C, the figure is 0.679. The result for G9A C11G G50C C61G A70C reads not above 0.5. Consider G9A A36C G38A, for which the yeast fitness is not above 0.5. Take G9A A69C A70C: the yeast fitness stood at 1.04. As for G9A C11A G44A C46A, the figure is not above 0.5; as for G9A C11G U13C C27A C29U C62A, not above 0.5. The result for G9A C24G C34G C61U reads not above 0.5. Consider G9A A43C A69U A70C, for which the yeast fitness came out at 0.782.

On to G9A C11A G50C C55A, for which the yeast fitness is not above 0.5.

For G9A C22A U47G C55A U64C G67A, the yeast fitness was not above 0.5. As for G9A A45G G68C, the figure is 0.543. For the variant G9A A40C A45G A57G, the yeast fitness was not above 0.5.

Take G9A A15G A20U U28C: the yeast fitness was found to be 0.551. With G9A C11G C24G U32G G52C, the yeast fitness was not above 0.5. As to G9A C11A A20G A42U G68C A70C, the yeast fitness is 0.554.

Take G9A C11A G38C G58A C60G: the yeast fitness was not above 0.5. For the variant G9A A36G C46U, the yeast fitness was 0.683. The result for G9A A36C A45C G63A reads not above 0.5; that for G9A A37C U54C G67C, not above 0.5; that for G9A C22A U47G C55A, not above 0.5. The result for G9A C11G U54C C55G G63C G67C reads not above 0.5; that for G9A A15C, 0.788. As for G9A A45C C46G A57U, the figure is not above 0.5; as for G9A A57U A65C A69C, not above 0.5; as for G9A A37G A40U C49A A57U, not above 0.5. G9A A21C C46G C49G: the yeast fitness is not above 0.5.

With G9A C24A C66A, the yeast fitness was not above 0.5. G9A C11G U13G G23C G25A C34U U59C C66U: the yeast fitness was not above 0.5. Consider G9A C22A U53A A57G C60A, for which the yeast fitness is not above 0.5. As for G9A C11U A14G C29A, the yeast fitness is not above 0.5. As for G9A C11G G68A, the figure is not above 0.5; as for G9A A42G C61A, 0.611. Consider G9A C11U C46G C62U C66U, for which the yeast fitness was not above 0.5.

With G9A A20G U64C, the yeast fitness is 0.674. The result for G9A A36G G68U reads 0.743; that for G9A C22U C60G A65C, 0.648; that for G9A A21U G39C, not above 0.5. The result for G9A A36C A45C reads 0.602; that for G9A A15U A20G, 0.503. The result for G9A A21C C34A A43G reads not above 0.5.
